The record followed here is ChEMBL document CHEMBL2384985 (Bioorg Med Chem Lett, 2013).

Active and inactive are the calls of the source. The rule behind the calls is not given here.

In test [1] the test system is Embryonic stem cell. The test can be described thus: Induction of cardiomyogenic activity in human embryonic stem cells assessed as cell growth at 5 uM measured on day 15 by FACS analysis. The test is classed as functional, cell-based. On the technique in general: In flow cytometry, cells or beads pass a laser one at a time.
Test [2] has as its system Embryonic stem cell. In words: Induction of cardiomyogenic activity in human embryonic stem cells assessed as cardiomyocyte yield at 1 to 5 uM measured on day 15 by FACS analysis. Type of test: functional, cell-based. Put shortly: (§1)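 Nkx2.5eGFP/w transgenic hESC line (eGFP driven by cardiac progenitor marker Nkx2.5). Compound present from Day 0, the day of embryoid body formation, to Day 8. On Day 15 EBs were dissociated to single cells for FACS. Nkx2.5 was read as GFP expression, and α-MHC by MF20 primary antibody with FITC-conjugated secondary.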

For test [3], the system named is Embryonic stem cell. The test can be described thus: Induction of cardiomyogenic activity in human embryonic stem cells assessed as cardiomyocyte yield at 5 to 15 uM measured on day 15 by FACS analysis. The test is classed as functional, cell-based. An outline of the steps:
as §1

Test [4] deals with Embryonic stem cell. The test can be described thus: (§2) Induction of cardiomyogenic activity in human embryonic stem cells assessed as cardiomyocyte yield at 5 uM measured on day 15 by FACS analysis relative to control. Type of test: functional. An outline of the steps: as §1
Test [5] in a line: as §2. The test is classed as functional, Embryonic stem cell. An outline of the steps:
as §1

In test [6] the test system is Embryonic stem cell. In words: Induction of cardiomyogenic activity in human embryonic stem cells assessed as cardiomyocyte yield at 5 to 100 uM measured on day 15 by FACS analysis. Type of test: functional, cell-based. Put shortly: as §1
A short description of test [7]: Reduction of cardiomyogenic activity in human embryonic stem cells assessed as cardiomyocyte yield at 5 uM measured on day 15 by FACS analysis relative to control. The test is classed as functional, Embryonic stem cell. Put shortly:
as §1

Test [8] has as its system Embryonic stem cell. The test can be described thus: Induction of cardiomyogenic activity in human embryonic stem cells assessed as cardiomyocyte yield at 2 to 5 uM measured on day 15 by FACS analysis. The test is classed as functional, cell-based. An outline of the steps: as §1

Take `C[S+]([O-])c1ccc(-c2nc(-c3ccc(F)cc3)c(-c3ccncc3)[nH]2)cc1` (stereo not given): the outcome in test [1] was Active.
For the compound `Cc1cccc(-c2nc(-c3ccccc3F)[nH]c2-c2ccncc2)c1`, in test [2], the result was inactive.
Take `Cc1cccc(-c2nc(-c3ccc([S+](C)[O-])cc3)[nH]c2C2=CCOCC2)c1` (stereo not given): the result in test [3] was inactive. In addition, in test [4], the outcome was Active.
Consider `Cc1cccc(-c2nc(-c3c(F)cccc3F)[nH]c2-c2ccncc2)c1`, for which the result in test [2] was inactive.
Regarding `Cc1cccc(-c2nc(-c3ccc([S+](C)[O-])cc3)[nH]c2-c2ccncc2)c1` (stereo not given), the result in test [1] was Active. Also, the Ratio in test [5] stood at 5.
As to `C[S+]([O-])c1ccc(-c2nc(-c3ccc(F)cc3)c(C3=CCOCC3)[nH]2)cc1` (stereo not given), the outcome in test [6] was inactive. The Ratio in test [7] stood at 2.
For `Cc1cccc(-c2nc(-c3ccc(O)cc3)[nH]c2-c2ccncc2)c1`, in test [8], the result was inactive.
